In brackets after ≈: the same amount, converted by molar mass.
Columns and labels:
Vero [1] = assay: Cytotoxicity against African green monkey Vero cells at 394 ug/mL by neutral red dye uptake assay relative to control; assay type: cell-based; details: chlorocebus sabaeus
Outline: (§1)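 Vero cells (over 99% viable by trypan blue exclusion) were exposed to serial compound dilutions in E-MEM, with fresh E-MEM as negative control, for 72 h at 37 °C, 5% CO2. Cells were then given 3.3 mg/L neutral red for 2 h, and the dye was extracted with 50% ethanol/1% acetic acid. A540 was read, and viability was calculated as treated/control absorbance × 100.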

Rhodotorula [2] = assay: Antifungal activity against Rhodotorula species after 48 hrs by CLSI M27A3 broth microdilution method; assay type: functional
Outline: (§2)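 Yeasts were kept on Sabouraud dextrose agar and subcultured at 35 °C for at least 2 days. They were suspended in saline to McFarland 0.5 and diluted in RPMI. Ten successive dilutions were made from a 1.6 mg/mL DMSO stock per CLSI broth microdilution, then incubated at 37 °C for 48 h. Growth was read visually against a growth-control well, and MIC is the lowest concentration inhibiting growth.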

Vero [3] = assay: Cytotoxicity against African green monkey Vero cells at 12.3 ug/mL by neutral red dye uptake assay relative to control; assay type: cell-based; details: chlorocebus sabaeus; outline: as §1
Vero [4] = assay: Cytotoxicity against African green monkey Vero cells at 49 ug/mL by neutral red dye uptake assay relative to control; assay type: cell-based; details: chlorocebus sabaeus; outline: as §1
Candida parapsilosis = assay: Antifungal activity against Candida parapsilosis after 48 hrs by CLSI M27A3 broth microdilution method; assay type: functional; details: Lodderomyces parapsilosis; outline: as §2
Papiliotrema laurentii = assay: Antifungal activity against Cryptococcus laurentii after 48 hrs by CLSI M27A3 broth microdilution method; assay type: functional; outline: as §2
Vero [5] = assay: Cytotoxicity against African green monkey Vero cells at 197 ug/mL by neutral red dye uptake assay relative to control; assay type: cell-based; details: chlorocebus sabaeus; outline: as §1
Geotrichum = assay: Antifungal activity against Geotrichum species after 48 hrs by CLSI M27A3 broth microdilution method; assay type: functional; outline: as §2
Trichosporon asahii = assay: Antifungal activity against Trichosporon asahii after 48 hrs by CLSI M27A3 broth microdilution method; assay type: functional; outline: as §2
Vero [6] = assay: Cytotoxicity against African green monkey Vero cells at 25 ug/mL by neutral red dye uptake assay relative to control; assay type: cell-based; details: chlorocebus sabaeus; outline: as §1
Vero [7] = assay: Cytotoxicity against African green monkey Vero cells at 787 ug/mL by neutral red dye uptake assay relative to control; assay type: cell-based; details: chlorocebus sabaeus; outline: as §1
Vero [8] = assay: Cytotoxicity against African green monkey Vero cells at 1575 ug/mL by neutral red dye uptake assay relative to control; assay type: cell-based; details: chlorocebus sabaeus; outline: as §1
Vero [9] = assay: Cytotoxicity against African green monkey Vero cells at 3150 ug/mL by neutral red dye uptake assay relative to control; assay type: cell-based; details: chlorocebus sabaeus; outline: as §1
Vero [10] = assay: Cytotoxicity against African green monkey Vero cells at 98 ug/mL by neutral red dye uptake assay relative to control; assay type: cell-based; details: chlorocebus sabaeus; outline: as §1
[11] = tested on: Meyerozyma guilliermondii; assay: Antifungal activity against Candida guilliermondii after 48 hrs by CLSI M27A3 broth microdilution method; assay type: functional; outline: as §2
Candida albicans = assay: Antifungal activity against Candida albicans after 48 hrs by CLSI M27A3 broth microdilution method; assay type: functional; outline: as §2
Rhodotorula [12] = assay: Ratio of fluconazole MFC to compound MFC for Rhodotorula species; assay type: functional
Rhodotorula [13] = assay: Ratio of fluconazole MIC to compound MIC for Rhodotorula species; assay type: functional

O=C1CSC(c2ccccc2F)N1CCN1CCCCC1 (stereo not drawn)
Cell viability (Vero [1]): 45%
MFC (Rhodotorula [2]): 36 µg/mL (≈ 117 µM)
MIC (Rhodotorula [2]): 36 µg/mL (≈ 117 µM)
Cell viability (Vero [3]): 100%
Cell viability (Vero [4]): 95%
MFC (Candida parapsilosis): 100 µg/mL (≈ 324 µM)
MIC (Candida parapsilosis): 100 µg/mL (≈ 324 µM)
MFC (Papiliotrema laurentii): 100 µg/mL (≈ 324 µM)
MIC (Papiliotrema laurentii): 100 µg/mL (≈ 324 µM)
Cell viability (Vero [5]): 65%
MFC (Geotrichum): > 400 µg/mL
MIC (Geotrichum): > 400 µg/mL
MFC (Trichosporon asahii): > 400 µg/mL
MIC (Trichosporon asahii): > 400 µg/mL
Cell viability (Vero [6]): 100%
Cell viability (Vero [7]): 10%
Cell viability (Vero [8]): 10%
Cell viability (Vero [9]): 10%
Cell viability (Vero [10]): 82%
MFC [11]: 133 µg/mL (≈ 431 µM)
MIC [11]: 133 µg/mL (≈ 431 µM)
MFC (Candida albicans): 100 µg/mL (≈ 324 µM)
MIC (Candida albicans): 100 µg/mL (≈ 324 µM)

O=C1CSC(c2cccc([N+](=O)[O-])c2)N1CCN1CCCCC1 (stereo not drawn)
Cell viability (Vero [1]): 60%
MFC (Rhodotorula [2]): 16.5 µg/mL (≈ 49.2 µM)
MIC (Rhodotorula [2]): 16.5 µg/mL (≈ 49.2 µM)
Cell viability (Vero [3]): 100%
Cell viability (Vero [4]): 100%
Ratio (Rhodotorula [12]): 1.6
MFC (Candida parapsilosis): 100 µg/mL (≈ 298 µM)
MIC (Candida parapsilosis): 100 µg/mL (≈ 298 µM)
MFC (Papiliotrema laurentii): 100 µg/mL (≈ 298 µM)
MIC (Papiliotrema laurentii): 100 µg/mL (≈ 298 µM)
Cell viability (Vero [5]): 75%
MFC (Geotrichum): 100 µg/mL (≈ 298 µM)
MIC (Geotrichum): 100 µg/mL (≈ 298 µM)
MFC (Trichosporon asahii): > 400 µg/mL
MIC (Trichosporon asahii): > 400 µg/mL
Cell viability (Vero [6]): 100%
Ratio (Rhodotorula [13]): 1.6
Cell viability (Vero [7]): 15%
Cell viability (Vero [8]): 7%
Cell viability (Vero [9]): 2%
Cell viability (Vero [10]): 94%
MFC [11]: 100 µg/mL (≈ 298 µM)
MIC [11]: 100 µg/mL (≈ 298 µM)
MFC (Candida albicans): 50 µg/mL (≈ 149 µM)
MIC (Candida albicans): 50 µg/mL (≈ 149 µM)

O=C1CSC(c2cccc(F)c2)N1CCN1CCCCC1 (stereo not drawn)
Cell viability (Vero [1]): 60%
MFC (Rhodotorula [2]): 33.5 µg/mL (≈ 109 µM)
MIC (Rhodotorula [2]): 33.5 µg/mL (≈ 109 µM)
Cell viability (Vero [3]): 100%
Cell viability (Vero [4]): 97%
MFC (Candida parapsilosis): 100 µg/mL (≈ 324 µM)
MIC (Candida parapsilosis): 100 µg/mL (≈ 324 µM)
MFC (Papiliotrema laurentii): 100 µg/mL (≈ 324 µM)
MIC (Papiliotrema laurentii): 100 µg/mL (≈ 324 µM)
Cell viability (Vero [5]): 84%
MFC (Geotrichum): > 400 µg/mL
MIC (Geotrichum): > 400 µg/mL
MFC (Trichosporon asahii): > 400 µg/mL
MIC (Trichosporon asahii): > 400 µg/mL
Cell viability (Vero [6]): 100%
Cell viability (Vero [7]): 27%
Cell viability (Vero [8]): 17%
Cell viability (Vero [9]): 13%
Cell viability (Vero [10]): 92%
MFC [11]: 100 µg/mL (≈ 324 µM)
MIC [11]: 100 µg/mL (≈ 324 µM)
MFC (Candida albicans): 150 µg/mL (≈ 486 µM)
MIC (Candida albicans): 150 µg/mL (≈ 486 µM)

O=C1CSC(c2ccc(F)cc2)N1CCN1CCCCC1 (stereo not drawn)
Cell viability (Vero [1]): 52%
MFC (Rhodotorula [2]): 25 µg/mL (≈ 81.1 µM)
MIC (Rhodotorula [2]): 25 µg/mL (≈ 81.1 µM)
Cell viability (Vero [3]): 100%
Cell viability (Vero [4]): 100%
MFC (Candida parapsilosis): 100 µg/mL (≈ 324 µM)
MIC (Candida parapsilosis): 100 µg/mL (≈ 324 µM)
MFC (Papiliotrema laurentii): 100 µg/mL (≈ 324 µM)
MIC (Papiliotrema laurentii): 100 µg/mL (≈ 324 µM)
Cell viability (Vero [5]): 73%
MFC (Geotrichum): 50 µg/mL (≈ 162 µM)
MIC (Geotrichum): 50 µg/mL (≈ 162 µM)
MFC (Trichosporon asahii): 100 µg/mL (≈ 324 µM)
MIC (Trichosporon asahii): 100 µg/mL (≈ 324 µM)
Cell viability (Vero [6]): 100%
Cell viability (Vero [7]): 17%
Cell viability (Vero [8]): 14%
Cell viability (Vero [9]): 11%
Cell viability (Vero [10]): 87%
MFC [11]: 100 µg/mL (≈ 324 µM)
MIC [11]: 100 µg/mL (≈ 324 µM)
MFC (Candida albicans): 45 µg/mL (≈ 146 µM)
MIC (Candida albicans): 45 µg/mL (≈ 146 µM)

O=C1CSC(c2ccccc2Cl)N1CCN1CCCCC1 (stereo not drawn)
Cell viability (Vero [1]): 31%
MFC (Rhodotorula [2]): 33 µg/mL (≈ 102 µM)
MIC (Rhodotorula [2]): 33 µg/mL (≈ 102 µM)
Cell viability (Vero [3]): 100%
Cell viability (Vero [4]): 100%
MFC (Candida parapsilosis): 100 µg/mL (≈ 308 µM)
MIC (Candida parapsilosis): 100 µg/mL (≈ 308 µM)
MFC (Papiliotrema laurentii): 100 µg/mL (≈ 308 µM)
MIC (Papiliotrema laurentii): 100 µg/mL (≈ 308 µM)
Cell viability (Vero [5]): 71%
MFC (Geotrichum): 50 µg/mL (≈ 154 µM)
MIC (Geotrichum): 50 µg/mL (≈ 154 µM)
MFC (Trichosporon asahii): 66.5 µg/mL (≈ 205 µM)
MIC (Trichosporon asahii): 66.5 µg/mL (≈ 205 µM)
Cell viability (Vero [6]): 100%
Cell viability (Vero [7]): 38%
Cell viability (Vero [8]): 16%
Cell viability (Vero [9]): 22%
Cell viability (Vero [10]): 94%
MFC [11]: 100 µg/mL (≈ 308 µM)
MIC [11]: 100 µg/mL (≈ 308 µM)
MFC (Candida albicans): 75 µg/mL (≈ 231 µM)
MIC (Candida albicans): 75 µg/mL (≈ 231 µM)

O=C1CSC(c2cccc(Cl)c2)N1CCN1CCCCC1 (stereo not drawn)
Cell viability (Vero [1]): 45%
MFC (Rhodotorula [2]): 25 µg/mL (≈ 77 µM)
MIC (Rhodotorula [2]): 25 µg/mL (≈ 77 µM)
Cell viability (Vero [3]): 100%
Cell viability (Vero [4]): 100%
MFC (Candida parapsilosis): 100 µg/mL (≈ 308 µM)
MIC (Candida parapsilosis): 100 µg/mL (≈ 308 µM)
MFC (Papiliotrema laurentii): 100 µg/mL (≈ 308 µM)
MIC (Papiliotrema laurentii): 100 µg/mL (≈ 308 µM)
Cell viability (Vero [5]): 77%
MFC (Geotrichum): 50 µg/mL (≈ 154 µM)
MIC (Geotrichum): 50 µg/mL (≈ 154 µM)
MFC (Trichosporon asahii): 100 µg/mL (≈ 308 µM)
MIC (Trichosporon asahii): 100 µg/mL (≈ 308 µM)
Cell viability (Vero [6]): 100%
Cell viability (Vero [7]): 31%
Cell viability (Vero [8]): 20%
Cell viability (Vero [9]): 15%
Cell viability (Vero [10]): 100%
MFC [11]: 100 µg/mL (≈ 308 µM)
MIC [11]: 100 µg/mL (≈ 308 µM)
MFC (Candida albicans): 62 µg/mL (≈ 191 µM)
MIC (Candida albicans): 62 µg/mL (≈ 191 µM)

O=C1CSC(c2ccc(Cl)cc2)N1CCN1CCCCC1 (stereo not drawn)
Cell viability (Vero [1]): 28%
MFC (Rhodotorula [2]): 50 µg/mL (≈ 154 µM)
MIC (Rhodotorula [2]): 50 µg/mL (≈ 154 µM)
Cell viability (Vero [3]): 90%
Cell viability (Vero [4]): 84%
MFC (Candida parapsilosis): 100 µg/mL (≈ 308 µM)
MIC (Candida parapsilosis): 100 µg/mL (≈ 308 µM)
MFC (Papiliotrema laurentii): 100 µg/mL (≈ 308 µM)
MIC (Papiliotrema laurentii): 100 µg/mL (≈ 308 µM)
Cell viability (Vero [5]): 68%
MFC (Geotrichum): 50 µg/mL (≈ 154 µM)
MIC (Geotrichum): 50 µg/mL (≈ 154 µM)
MFC (Trichosporon asahii): 50 µg/mL (≈ 154 µM)
MIC (Trichosporon asahii): 50 µg/mL (≈ 154 µM)
Cell viability (Vero [6]): 84%
Cell viability (Vero [7]): 15%
Cell viability (Vero [8]): 13%
Cell viability (Vero [9]): 11%
Cell viability (Vero [10]): 74%
MFC [11]: 100 µg/mL (≈ 308 µM)
MIC [11]: 100 µg/mL (≈ 308 µM)
MFC (Candida albicans): 62 µg/mL (≈ 191 µM)
MIC (Candida albicans): 62 µg/mL (≈ 191 µM)

COc1ccccc1C1SCC(=O)N1CCN1CCCCC1 (stereo not drawn)
Cell viability (Vero [1]): 67%
MFC (Rhodotorula [2]): 16.5 µg/mL (≈ 51.5 µM)
MIC (Rhodotorula [2]): 16.5 µg/mL (≈ 51.5 µM)
Cell viability (Vero [3]): 100%
Cell viability (Vero [4]): 100%
Ratio (Rhodotorula [12]): 1.6
MFC (Candida parapsilosis): 100 µg/mL (≈ 312 µM)
MIC (Candida parapsilosis): 100 µg/mL (≈ 312 µM)
MFC (Papiliotrema laurentii): 100 µg/mL (≈ 312 µM)
MIC (Papiliotrema laurentii): 100 µg/mL (≈ 312 µM)
Cell viability (Vero [5]): 72%
MFC (Geotrichum): 41.5 µg/mL (≈ 130 µM)
MIC (Geotrichum): 41.5 µg/mL (≈ 130 µM)
MFC (Trichosporon asahii): 50 µg/mL (≈ 156 µM)
MIC (Trichosporon asahii): 50 µg/mL (≈ 156 µM)
Cell viability (Vero [6]): 100%
Ratio (Rhodotorula [13]): 1.6
Cell viability (Vero [7]): 30%
Cell viability (Vero [8]): 17%
Cell viability (Vero [9]): 5%
Cell viability (Vero [10]): 100%
MFC [11]: 100 µg/mL (≈ 312 µM)
MIC [11]: 100 µg/mL (≈ 312 µM)
MFC (Candida albicans): 100 µg/mL (≈ 312 µM)
MIC (Candida albicans): 100 µg/mL (≈ 312 µM)
